Like-named read-outs stand apart in the source and are kept apart here. One block for each molecule: values may come before it.
Columns and labels:
CYP3A4 [1] = experiment: Clearance of ACP-5862 in human liver microsomes; format: in vitro ADME; settings: assigned to CYP3A4
[2] = cited from earlier work
CYP2C9 = CYP2C9 (Homo sapiens, UniProt P11712); experiment: In vitro competitive inhibition of CYP2C9; format: in vitro ADME
[3] = Blood-to-plasma partition ratio; format: in vitro ADME
[4] = Physicochemical properties; settings: Experimental data
CYP2C8 = target: T1, CYP2C8 (Homo sapiens, UniProt P10632); experiment: In vitro competitive and time-dependent inhibition of CYP2C8; format: in vitro ADME
T1 sequence (P10632 1-490): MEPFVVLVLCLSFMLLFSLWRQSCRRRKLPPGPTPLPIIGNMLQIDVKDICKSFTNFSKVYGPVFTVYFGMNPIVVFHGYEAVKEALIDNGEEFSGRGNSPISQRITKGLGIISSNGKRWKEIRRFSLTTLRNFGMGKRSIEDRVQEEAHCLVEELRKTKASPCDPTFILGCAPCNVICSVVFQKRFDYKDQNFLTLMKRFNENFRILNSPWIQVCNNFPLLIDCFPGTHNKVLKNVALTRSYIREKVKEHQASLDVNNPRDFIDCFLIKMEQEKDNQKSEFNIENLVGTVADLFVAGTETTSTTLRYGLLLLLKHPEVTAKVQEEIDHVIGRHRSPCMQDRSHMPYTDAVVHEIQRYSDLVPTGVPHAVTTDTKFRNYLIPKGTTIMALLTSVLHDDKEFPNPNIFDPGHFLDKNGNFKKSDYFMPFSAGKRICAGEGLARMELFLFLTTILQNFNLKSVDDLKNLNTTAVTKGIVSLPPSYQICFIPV

[5] = cited from earlier work; remark: listed apart in the source
BTK = settings: cited from earlier work
CYP2C19 = CYP2C19 (Homo sapiens, UniProt P33261); experiment: In vitro competitive inhibition of CYP2C19; format: in vitro ADME; settings: read-out: CYP2C19 Ki; reversible inhibition
[6] = Unbound fraction in plasma; format: in vitro ADME
[7] = clinical DDI study with rifampicin; cited from earlier work
CYP1A2 = experiment: In vitro CYP induction, CYP1A2 marker substrate; format: in vitro ADME; settings: any concentration evaluated
human hepatocytes = experiment: Metabolite profiling of 14C-acalabrutinib in human hepatocytes; format: in vitro ADME; settings: 20 μM 14C-acalabrutinib
Method in brief: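 14C-labelled test compound at 20 μM was incubated with human hepatocytes from two male donors for qualitative metabolite profiling. Metabolism was apportioned between glutathione and CYP-mediated pathways, and the CYP3A share of CYP metabolite formation was estimated.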

P-gp [8] = target: T2, P-gp (Homo sapiens, UniProt P08183); experiment: In vitro P-gp inhibition; format: in vitro ADME
[9] = Clinical pharmacokinetics of acalabrutinib and ACP-5862; format: in vivo, human; settings: ACE-HV-001, oral
Method in brief: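 Healthy subjects in a phase I dose-escalation study (ACE-HV-001) received single oral acalabrutinib doses of 25, 50, 75 or 100 mg (cohorts 3–6). In vivo total clearance was taken from this study's plasma concentration–time data.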

[10] = PBPK model input parameters predicted, optimized or estimated in Simcyp; parameters: species or system human
CYP3A4 [11] = target: CYP3A4 (Homo sapiens, UniProt P08684); experiment: biochemical; format: in vitro ADME
P-gp [12] = target: T2, P-gp; experiment: Efflux in MDCKII-MDR1 cells; format: in vitro ADME; settings: dog, MDCK-MDR1
CYP2B6 = experiment: In vitro CYP induction, CYP2B6 marker substrate; format: in vitro ADME; settings: any concentration evaluated
CYP3A4 [13] = format: in vitro ADME; settings: any concentration evaluated
[14] = tested on: patients with relapsed/refractory mantle cell lymphoma; settings: median follow-up 15.2 months; cited from earlier work
[15] = tested on: patients with relapsed CLL; settings: median follow-up 14.3 months; cited from earlier work
[16] = with strong CYP3A inhibitor clarithromycin; cited from earlier work

CYP3A4 (Homo sapiens, UniProt P08684), sequence (P08684 whole entry): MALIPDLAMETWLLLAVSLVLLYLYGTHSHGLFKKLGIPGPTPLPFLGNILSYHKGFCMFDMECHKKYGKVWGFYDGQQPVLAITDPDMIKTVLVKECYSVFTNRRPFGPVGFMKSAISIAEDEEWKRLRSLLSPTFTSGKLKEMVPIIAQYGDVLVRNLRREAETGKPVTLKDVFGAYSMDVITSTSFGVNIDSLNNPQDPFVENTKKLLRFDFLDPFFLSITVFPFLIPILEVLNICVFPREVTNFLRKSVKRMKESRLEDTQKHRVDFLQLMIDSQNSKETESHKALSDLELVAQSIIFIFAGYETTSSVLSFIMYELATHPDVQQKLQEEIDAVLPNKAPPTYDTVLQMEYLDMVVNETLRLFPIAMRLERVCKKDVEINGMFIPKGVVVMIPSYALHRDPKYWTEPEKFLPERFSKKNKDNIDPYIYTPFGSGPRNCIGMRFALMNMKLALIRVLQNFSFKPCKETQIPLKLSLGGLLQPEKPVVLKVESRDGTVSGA
T2 sequence (P08183 whole entry): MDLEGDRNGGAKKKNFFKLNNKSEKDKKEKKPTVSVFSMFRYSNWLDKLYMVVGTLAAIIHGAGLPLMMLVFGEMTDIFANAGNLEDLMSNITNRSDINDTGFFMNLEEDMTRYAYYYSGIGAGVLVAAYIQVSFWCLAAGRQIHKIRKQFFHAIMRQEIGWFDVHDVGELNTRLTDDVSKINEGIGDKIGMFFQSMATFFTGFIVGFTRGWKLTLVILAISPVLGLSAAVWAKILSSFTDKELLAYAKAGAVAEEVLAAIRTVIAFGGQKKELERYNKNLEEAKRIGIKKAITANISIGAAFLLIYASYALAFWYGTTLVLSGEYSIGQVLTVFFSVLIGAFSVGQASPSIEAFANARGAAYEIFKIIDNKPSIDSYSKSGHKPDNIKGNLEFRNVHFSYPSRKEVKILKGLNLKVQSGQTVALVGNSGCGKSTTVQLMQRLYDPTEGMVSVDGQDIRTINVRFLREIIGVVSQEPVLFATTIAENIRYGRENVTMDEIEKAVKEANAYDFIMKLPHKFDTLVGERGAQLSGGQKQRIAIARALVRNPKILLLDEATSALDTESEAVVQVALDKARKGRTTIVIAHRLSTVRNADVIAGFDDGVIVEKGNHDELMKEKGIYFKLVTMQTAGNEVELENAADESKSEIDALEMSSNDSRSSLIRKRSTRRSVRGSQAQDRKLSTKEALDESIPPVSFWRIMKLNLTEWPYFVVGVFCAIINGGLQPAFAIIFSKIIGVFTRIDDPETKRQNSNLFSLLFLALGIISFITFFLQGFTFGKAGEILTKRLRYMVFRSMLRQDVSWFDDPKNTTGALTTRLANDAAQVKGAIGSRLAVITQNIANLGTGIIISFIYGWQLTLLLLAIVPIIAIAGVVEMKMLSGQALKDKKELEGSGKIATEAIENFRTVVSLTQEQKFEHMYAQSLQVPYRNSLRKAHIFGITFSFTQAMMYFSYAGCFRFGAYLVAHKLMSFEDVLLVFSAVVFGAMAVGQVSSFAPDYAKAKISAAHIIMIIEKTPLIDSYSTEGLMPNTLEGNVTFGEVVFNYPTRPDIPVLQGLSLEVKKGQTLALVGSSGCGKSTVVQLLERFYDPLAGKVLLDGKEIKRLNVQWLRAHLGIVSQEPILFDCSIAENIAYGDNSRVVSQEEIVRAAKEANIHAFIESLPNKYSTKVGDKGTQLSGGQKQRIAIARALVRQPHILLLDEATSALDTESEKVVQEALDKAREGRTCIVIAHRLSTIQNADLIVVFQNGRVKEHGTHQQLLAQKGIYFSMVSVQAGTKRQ
CYP2C9, sequence (P11712 whole entry): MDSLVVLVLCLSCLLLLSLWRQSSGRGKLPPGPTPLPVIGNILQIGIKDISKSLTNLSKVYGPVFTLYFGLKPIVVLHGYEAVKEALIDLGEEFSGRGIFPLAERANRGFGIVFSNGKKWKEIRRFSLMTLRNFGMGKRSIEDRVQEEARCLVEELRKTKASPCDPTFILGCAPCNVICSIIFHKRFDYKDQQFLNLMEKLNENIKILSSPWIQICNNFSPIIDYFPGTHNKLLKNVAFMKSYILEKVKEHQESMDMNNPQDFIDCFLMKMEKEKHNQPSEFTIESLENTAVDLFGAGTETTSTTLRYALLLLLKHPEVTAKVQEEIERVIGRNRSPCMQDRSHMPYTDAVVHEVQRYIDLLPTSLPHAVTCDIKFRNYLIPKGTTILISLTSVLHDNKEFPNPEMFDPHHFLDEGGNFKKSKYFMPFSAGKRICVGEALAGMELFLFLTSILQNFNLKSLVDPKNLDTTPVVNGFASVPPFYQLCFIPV
CYP2C19, sequence (P33261 whole entry): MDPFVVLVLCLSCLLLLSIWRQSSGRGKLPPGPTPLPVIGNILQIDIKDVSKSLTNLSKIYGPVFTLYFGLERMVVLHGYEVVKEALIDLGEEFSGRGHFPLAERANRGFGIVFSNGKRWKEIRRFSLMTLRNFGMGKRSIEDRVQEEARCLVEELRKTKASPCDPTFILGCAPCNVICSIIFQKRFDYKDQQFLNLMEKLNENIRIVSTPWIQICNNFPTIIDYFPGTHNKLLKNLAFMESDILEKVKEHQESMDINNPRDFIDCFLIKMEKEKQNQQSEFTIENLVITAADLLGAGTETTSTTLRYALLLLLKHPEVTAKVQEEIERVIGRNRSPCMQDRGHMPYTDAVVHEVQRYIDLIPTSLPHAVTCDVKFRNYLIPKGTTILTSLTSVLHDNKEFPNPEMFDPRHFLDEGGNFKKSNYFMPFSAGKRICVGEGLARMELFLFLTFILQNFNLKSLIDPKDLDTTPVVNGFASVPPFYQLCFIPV

Clint in vitro HLM, CYP3A4 (CYP3A4 [1]): 23.6 µL/min/mg
Ki (CYP2C9; read-out: CYP2C9 Ki, reversible inhibition): 3.35 µM
B/P ratio (blood-to-plasma ratio) ([3]; Experimental data): 0.65
Compound type [4]: Diprotic base
logP [4]: 2.72
pKa (first value) [4]: 3.41
pKa (second value) [4]: 4.49
Ki (CYP2C8; read-out: CYP2C8 KI, time-dependent inhibition): 4 µM
CYP2C8 kinact (CYP2C8; time-dependent inhibition): 0.72 h⁻¹
Ki (CYP2C19): 8.5 µM
fu,plasma (unbound fraction in plasma) ([6]; Experimental data): 0.013
Structure (SMILES): CC#CC(=O)NCCCC(=O)c1nc(-c2ccc(C(=O)Nc3ccccn3)cc2)c2c(N)nccn12 [ACP‐5862]
ACP-5862-related metabolites, share of total dose ([2]; human mass balance study): 10%
CLR (renal clearance) ([5]; ACP-5862, reported in ACE-HV-009): 0.3 L/h
half-life ([5]; ACP-5862 after single oral dose of 100 mg acalabrutinib): 6.9 h
potency for BTK inactivation relative to parent acalabrutinib (BTK): ~ 50%

induction of metabolism of CYP1A2 marker substrate (CYP1A2): did not cause significant induction
share of CYP3A in the formation of CYP metabolites (human hepatocytes): ~ 90%
relative contribution of CYP-mediated metabolic pathway (human hepatocytes; two male donors): 79%
relative contribution of glutathione metabolic pathway (human hepatocytes; two male donors): 21%
Ki (CYP2C9): 11.3 µM
blood plasma ratio ([3]; blood): 0.787
P-gp inhibition (P-gp [8]): not a P‐gp inhibitor
in vivo total clearance [9]: 169 L/h
Compound type [4]: Diprotic base
pKa ([4]; pKa (first value)): 3.54
CYP3A4 CLint ([10]; Retrograde model, total CYP3A4 clearance): 9.63 µL/min/pmol
microsomal CLint ([10]; human, liver microsomes): 290 µL/min/mg
CYP3A4 CLint ([10]; the rest to other metabolites): 8.14 µL/min/pmol
Ki (CYP2C8): 20.6 µM
Ki (CYP3A4 [11]; CYP3A4 Ki, reversible inhibition): 23.9 µM
kinact (CYP3A4 [11]; human): 0.000308 s⁻¹
efflux ratio at 1 μM (P-gp [12]): 42
induction of metabolism of CYP2B6 marker substrate (CYP2B6): did not cause significant induction
induction of metabolism of CYP3A4 marker substrate (CYP3A4 [13]): did not cause significant induction
fraction unbound ([6]; plasma): 0.026
Structure (SMILES): CC#CC(=O)N1CCC[C@H]1c1nc(-c2ccc(C(=O)Nc3ccccn3)cc2)c2c(N)nccn12 [Acalabrutinib]
unchanged acalabrutinib, share of excreted dose ([2]; human mass-balance study): 1.2%
acalabrutinib AUC with rifampicin, reduced to % of control [7]: ~ 20%
CLR (renal clearance) ([5]; clinical study ACE-HV-009): 1.33 L/h
absolute oral bioavailability ([5]; healthy subjects): 25%
oral half-life ([5]; healthy subjects): about 1.57 hours
accumulation after multiple doses ([5]; patients): no accumulation
investigator-assessed overall response rate [14]: 81%
overall response rate [15]: 95%

Structure (SMILES): CCN1CCN(Cc2ccc(Nc3ncc(F)c(-c4cc(F)c5nc(C)n(C(C)C)c5c4)n3)nc2)CC1 [abemaciclib]
increase in exposure [16]: 3.4 fold
